Laboratory results from paper PMC6075728 (Bioconjugate chemistry, 2017).
Entries after “also recorded” stand apart in the source; their conditions may differ. Where a SMILES comes first, the peptide text is derived from it. Where no end group is shown, it is not given here. The star is where a group is joined. X1 = O=C(O)CN1CCN(CC(=O)O)CCN(CC(O)Cn2cc(CCCC(=O)*)nn2)CCN(CC(=O)O)CC1; PEG2 = NCCOCCOCCC(=O)O

What was measured:
[1] = tested on: PC3 prostate tumor xenografts (EDB-FN); experiment: Contrast enhanced T1-weighted MRI, PC3 tumor xenografts; type: in vivo, mouse (male athymic nude); conditions: for tumor differentiation: CNR/enhancement in PC3 vs LNCaP tumors: PC3 compared with LNCaP tumors, during 30 min after injection; for signal/contrast enhancement: T1-weighted MRI, up to 30 min post-injection; for contrast-to-noise ratio (CNR), range: first 30 min post-injection, i.v. (ZD2-Gd(HP-DO3A) 0.1 mmol/kg), ZD2-Gd(HP-DO3A) vs ProHance P < 0.05 at all time points
[2] = r1 relaxivity in PC3 tumor lysates; type: physicochemical; conditions: T1 mapping phantom
[3] = tested on: other organs and normal tissues; experiment: Contrast enhanced T1-weighted MRI, other organs and normal tissues; type: in vivo, mouse (male athymic nude); conditions: i.v.
[4] = tested on: LNCaP prostate tumor xenografts (EDB-FN); experiment: Contrast enhanced T1-weighted MRI, LNCaP tumor xenografts; type: in vivo, mouse (male athymic nude); conditions: for signal/contrast enhancement: T1-weighted MRI, up to 30 min post-injection; for contrast-to-noise ratio (CNR), range: first 30 min post-injection, i.v., 7T
[5] = In vivo transmetallation and urinary excretion
LNCaP tumors = experiment: Quantitative T1 mapping, LNCaP tumors; type: in vivo, mouse (male athymic nude); conditions: 30 min after injection
[6] = Gd biodistribution / tissue retention; conditions: 1 week after injection, ICP-OES
[7] = T1 relaxivity at 7T in PBS; type: physicochemical; conditions: phantom, 3.12 - 50 μM
Outline: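 Multi-compartment phantom of the test compound in PBS at 50, 25, 12.5, 6.25 and 3.12 μM, imaged on a horizontal 7T scanner. T1 maps came from an accelerated multi-slice method combining a saturation-recovery Look-Locker sequence with spiral k-space sampling. r1 was taken from the slope of 1/T1 plotted against concentration.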

[8] = In vitro chelate stability / transmetallation in PBS with Cu2+, Ca2+, Zn2+; type: physicochemical
PC3 and LNCaP tumors = conditions: after T1 mapping, about 30 min post-injection; n = 4
EDB protein = EDB protein (Homo sapiens, UniProt P02751); experiment: SPR binding to immobilized EDB protein; conditions: second (blue) trend line
PC3 tumors = experiment: Quantitative T1 mapping, PC3 tumors; type: in vivo, mouse (male athymic nude); conditions: 30 min after injection
low-grade tumor = conditions: cited from earlier work
[9] = tested on: high-grade human prostate tumor; conditions: cited from earlier work
[10] = tested on: EDB-FN in PC3 tumor sections; experiment: Confocal fluorescence of PC3 tumor sections; parameters: species or system mouse; conditions: confocal microscopy
non-cancerous tissue = conditions: cited from earlier work

EDB protein, sequence (P02751 1271-1359 limits assumed): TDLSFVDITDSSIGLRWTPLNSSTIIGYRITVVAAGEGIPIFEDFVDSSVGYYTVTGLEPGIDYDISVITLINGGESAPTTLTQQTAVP

CC(O)CN1CCN(CC(=O)[O-])CCN(CC(=O)[O-])CCN(CC(=O)[O-])CC1.[Gd+3] (centres unmarked) [ProHance, gadoteridol, reference compound]
tumor differentiation: CNR/enhancement in PC3 vs LNCaP tumors [1]: not significantly different | signal/contrast enhancement ([1]; PC3 tumors): modest contrast enhancement | contrast-to-noise ratio (CNR), range ([1]; PC3 tumors, 7T, n=5): 7~11 | r1 relaxivity [2]: 3.17 mM⁻¹ s⁻¹ | contrast enhancement in other organs and normal tissues [3]: did not produce significant contrast enhancement | signal/contrast enhancement ([4]; LNCaP tumors): modest contrast enhancement | contrast-to-noise ratio (CNR), range ([4]; LNCaP tumors, n=5): 7~10

CC(C)[C@H](NC(=O)[C@@H](NC(=O)CCOCCOCCNC(=O)CCCc1cn(CC(O)CN2CCN(CC(=O)O)CCN(CC(=O)O)CCN(CC(=O)O)CC2)nn1)[C@@H](C)O)C(=O)N[C@@H](CCCNC(=N)N)C(=O)N[C@H](C(=O)N[C@@H](CO)C(=O)N[C@@H](C)C(=O)N[C@@H](CC(=O)O)C(=O)O)[C@@H](C)O (some centres unmarked) [ZD2-Gd(HP-DO3A)] ({X1-PEG2}-TVRTSAD-OH; C-terminus assumed)
chelation stability in vivo ([5]; summary statement, Fig. 7): same high in vitro and in vivo chelation stability | renal clearance ([5]; urine, 24 hours post-injection): rapid clearance through renal filtration | injected dose excreted in urine ([5]; within 24 hours post-injection, 0.1 mmol-Gd/kg tail vein, ICP-OES): over 95% | tumor T1, post-contrast (LNCaP tumors): 2.54 ± 0.13 s | tumor differentiation: CNR/enhancement in PC3 vs LNCaP tumors [1]: over two times higher | CNR increase at 10 min ([1]; PC3 tumors, 10 min post-injection, 0.1 mmol/kg i.v., n=5): over two-fold increase | contrast-to-noise ratio (CNR), peak ([1]; PC3 tumors, 30 min post-injection, 0.1 mmol/kg i.v., 7T, mean±SEM, n=5): 23.7±1.68 | CNR increase at 30 min ([1]; PC3 tumors, 30 min post-injection, 0.1 mmol/kg i.v., n=5): over five-fold increase | signal/contrast enhancement ([1]; PC3 tumors): strong signal enhancement within first 10 minutes post-injection | contrast-to-noise ratio (CNR), range ([1]; PC3 tumors, 7T, n=5): 12~25 | r1 relaxivity [2]: 4.12 mM⁻¹ s⁻¹ | tissue retention / accumulation ([6]; 0.1 mmol-Gd/kg tail vein, ZD2-Gd(HP-DO3A) n = 4, ProHance n = 3): minimal tissue accumulation; also recorded: same low tissue retention as ProHance; also recorded: No significant difference was seen between the two groups; also recorded: minimal body accumulation | Gd3+ concentration in most organs, including brain, heart, skin [6]: below the detection limit of ICP-OES in most of the organs | T1 relaxivity (r1) [7]: 3.7 mM⁻¹ s⁻¹ | relative Gd3+ content ([8]; 200-min incubation in PBS with and without Cu2+, Ca2+ or Zn2+): No decrease in Gd^3+ content was observed | transmetallation / chelate stability ([8]; 24 hours incubation with Cu2+, Ca2+ and Zn2+ in PBS, pH = 7.4): high chelate stability, comparable to its clinical analog ProHance, with no evident transmetallation | chelation stability in vitro ([8]; summary statement, Fig. 2): high chelate stability against transmetallation; also recorded: same high in vitro and in vivo chelation stability | Gd3+ concentration in tumors (ICP-OES) (PC3 and LNCaP tumors): significantly higher concentration in the PC3 tumors than in the LNCaP tumors and that of ProHance in both the tumors | weak binding site in SPR Scatchard plot (EDB protein): weak binding site | tumor T1, post-contrast (PC3 tumors): 1.81 ± 0.07 s | change in relaxation rate (ΔR1) (PC3 tumors; n = 4): highest relaxation rate change in the PC3 tumors among all cases | contrast enhancement in other organs and normal tissues [3]: did not produce significant contrast enhancement | signal/contrast enhancement ([4]; LNCaP tumors): significantly lower signal enhancement; also recorded: not evident in slow growing LNCaP tumors; also recorded: low enhancement | CNR increase ([4]; LNCaP tumors, first 30 min after 0.1 mmol/kg i.v., n=5): 10~60% | contrast-to-noise ratio (CNR), range ([4]; LNCaP tumors, n=5): 6~9 | CNR in LNCaP relative to PC3 tumors ([4]; LNCaP vs PC3, P < 0.01 for 10 and 20 min, P < 0.001 for 30 min post-injection): more than two times lower

Cys-Arg-Glu-Lys-Ala [CREKA-Gd(HP-DO3A), reference compound]
tumor differentiation: CNR/enhancement in PC3 vs LNCaP tumors [1]: no significant difference | signal/contrast enhancement ([1]; PC3 tumors): significant contrast enhancement in the periphery | signal/contrast enhancement ([4]; LNCaP tumors): significant contrast enhancement in the periphery

TVRTSAD [ZD2]
binding to low-grade tumor (low-grade tumor): low binding | reduction of PC3 tumor enhancement by competition ([1]; co-injection of excess free ZD2 peptide 0.5 mmol/kg with ZD2-Gd(HP-DO3A) 0.1 mmol/kg, PC3 tumors, n=3): significantly reduced signal enhancement and CNR; also recorded: blocked the binding of the targeted agent and reduced tumor enhancement in the PC3 tumors | binding to high-grade human prostate tumor [9]: strong specific binding | colocalization with EDB-FN [10]: colocalize with the EDB-FN fibril network | binding in non-cancerous tissue (non-cancerous tissue): non-binding
